Measured values reported in article PMC2920599 (Journal of medicinal chemistry, 2010).
Where two headings read alike, the source gives them in different places.

Columns and labels:
NSCLC = assay: NCI 60 cell panel, five-concentration assay, NSCLC subpanel; type: cell-based; details: total growth inhibition; 48 h exposure
Leukemia = assay: NCI 60 cell panel, five-concentration assay, leukemia subpanel; type: cell-based; details: total growth inhibition; 48 h exposure
CNS = assay: NCI 60 cell panel, five-concentration assay, CNS subpanel; type: cell-based; details: total growth inhibition; 48 h exposure
full NCI 60 cell panel = details: for GI50: read-out: GI50 MG-MID (mean GI50)
Ovarian = assay: NCI 60 cell panel, five-concentration assay, ovarian subpanel; type: cell-based; details: total growth inhibition; 48 h exposure
Prostate = assay: NCI 60 cell panel, five-concentration assay, prostate subpanel; type: cell-based; details: total growth inhibition; 48 h exposure
Breast = assay: NCI 60 cell panel, five-concentration assay, breast subpanel; type: cell-based; details: total growth inhibition; 48 h exposure
Renal = assay: NCI 60 cell panel, five-concentration assay, renal subpanel; type: cell-based; details: total growth inhibition; 48 h exposure
Melanoma = assay: NCI 60 cell panel, five-concentration assay, melanoma subpanel; type: cell-based; details: total growth inhibition; 48 h exposure
Colon = assay: NCI 60 cell panel, five-concentration assay, colon subpanel; type: cell-based; details: total growth inhibition; 48 h exposure
[1] = system: female athymic nude mouse; details: in vivo, ip
ERK1/2 = assay: Western blotting of ERK1/2 phosphorylation in MCF-7 cells; type: cell-based, human; details: 5 μM, 20 h
In short: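 MCF-7 cells treated 20 h, then collected in 20 mM HEPES pH 7.5 with 5 mM DTT, 2 mM EDTA, 0.1% CHAPS, 0.1% Triton X-100 and protease inhibitors, and freeze-thawed twice. Extracts run on SDS-PAGE at 80 μg protein/lane and immunoblotted for total and phosphorylated ERK1/2 and Akt, p53, p21 and β-actin. Blots representative of at least three experiments.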

[2] = system: MCF-7 breast cancer cells; assay: Growth and death of MCF-7 cells; type: cell-based, human; details: 200 nM, viable cells counted daily
In short: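 MCF-7 cells grown in RPMI 1640 with 10% FBS and 2 mM L-glutamine at 37°C, 5% CO2. Plated at 2×10^4 cells/cm2; compound added 24 h later from 10 mmol/L DMSO working solutions, with DMSO-only controls. Cells harvested with 0.11% trypsin/0.02% EDTA and counted; viability by trypan blue exclusion. Treated vs control compared by Student t-test, P<0.05.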

p53 = assay: Western blotting of p53 in MCF-7 cells; type: cell-based, human; details: 5 μM, 20 h
[3] = calculated panel mean, 48 h exposure
[4] = read-out: LC50 MG-MID (mean LC50), calculated panel mean, 48 h exposure

Compound	TGI NSCLC (NSCLC)	TGI Leukemia (Leukemia)	TGI CNS (CNS)	CC50 (full NCI 60 cell panel)	TGI MG-MID (mean TGI) (full NCI 60 cell panel; [3])	TGI Ovarian (Ovarian)	TGI Prostate (Prostate)	TGI Breast (Breast)	TGI Renal (Renal)	TGI Melanoma (Melanoma)	TGI Colon (Colon)	GI50 (full NCI 60 cell panel; [3])	CC50 (full NCI 60 cell panel; [4])	maximum tolerated dose (MTD) [1]	ERK phosphorylation (ERK1/2)	effect on MCF-7 cell growth (total cell number) [2]	p53 expression (p53)
COc1cc2c(/C=C3/C(=O)Nc4ccc(Br)cc43)c(Cl)[nH]c2cc1C [Compound 4]	14.13 µM	6.17 µM	8.91 µM	39.8 µM	9.33 µM	8.13 µM	7.94 µM	10.47 µM	10.96 µM	9.55 µM	6.76 µM						
COc1cc2c(/C=C3/C(=O)Nc4cc(Cl)ccc43)c(Cl)[nH]c2cc1C [Compound 7]	11.48 µM	4.79 µM	4.37 µM		6.61 µM	14.79 µM	5.25 µM	2.63 µM	7.08 µM	11.48 µM	3.55 µM	0.21 µM					
COc1cc2c(cc1C)NC(=O)/C2=C/c1c(Cl)n(C)c2cc(C)c(OC)cc12 [Compound 8]	97.72 µM	60.26 µM	87.10 µM		77.62 µM	91.20 µM	97.72 µM	77.62 µM		45.71 µM	87.10 µM	24 µM	91.2 µM				
COc1cc2c(/C=C3/C(=O)Nc4ccc(Br)cc43)c(Cl)n(C)c2cc1C [Compound 9]	9.33 µM	20.89 µM	7.08 µM	36.3 µM	8.32 µM	13.49 µM	8.91 µM	4.90 µM	6.76 µM	7.41 µM	6.03 µM	1.66 µM					
COc1cc2c(/C=C3/C(=O)Nc4ccc(N(C)C)cc43)c(Cl)n(C)c2cc1C [Compound 10]	91.20 µM	44.67 µM	60.26 µM		67.61 µM	77.62 µM	97.72 µM	54.95 µM	69.18 µM	67.61 µM	70.79 µM		97.7 µM				
COc1cc2c(/C=C3/C(=O)N(C)c4ccccc43)c(Cl)n(C)c2cc1C [Compound 13]	33.11 µM	4.07 µM	4.47 µM	77.6 µM	11.48 µM	18.20 µM	10.00 µM	13.18 µM	10.23 µM	14.13 µM	8.51 µM	0.32 µM					
COc1cc2c(/C=C3/C(=O)N(C)c4ccc(O)cc43)c(Cl)n(C)c2cc1C [Compound 14]	6.03 µM	0.47 µM	1.74 µM	33.9 µM	3.39 µM	11.75 µM	3.16 µM	1.70 µM	4.27 µM	7.41 µM	3.55 µM	0.1 µM					
COc1cc2c(cc1C)N(C)C(=O)/C2=C/c1c(Cl)n(C)c2cc(C)c(OC)cc12 [Compound 15]	69.18 µM	56.23 µM	26.92 µM	87.1 µM	52.48 µM	60.26 µM	67.61 µM	36.31 µM	41.69 µM	67.61 µM	83.18 µM	14.1 µM					
COc1cc2c(cc1C)N(C)C(=O)/C2=C/c1c(Cl)[nH]c2ccccc12 [Compound 16]	12.30 µM	7.41 µM	7.59 µM		10.96 µM	11.75 µM	21.38 µM	8.32 µM	12.88 µM	18.20 µM	9.33 µM	0.45 µM		100 mg/kg	decreased ERK phosphorylation	initially decreased cell proliferation, however after 24 h, the cells recovered and started to grow	caused a p53 increase
CN(C)c1ccc2[nH]c(Cl)c(/C=C3/C(=O)Nc4ccc(Cl)cc43)c2c1 [Compound 18]	10.00 µM	17.78 µM	5.50 µM	38.9 µM	9.77 µM	11.75 µM	13.49 µM	9.12 µM	8.13 µM	11.22 µM	7.24 µM						
CN(C)c1ccc2[nH]c(Cl)c(/C=C3/C(=O)Nc4ccc(O)cc43)c2c1 [Compound 19]	31.62 µM	13.49 µM	36.31 µM		29.51 µM	52.48 µM	53.70 µM	33.88 µM	33.88 µM	25.70 µM	20.42 µM	4.37 µM					
COc1ccc2c(c1)/C(=C\c1c(Cl)[nH]c3ccc(N(C)C)cc13)C(=O)N2 [Compound 20]	15.49 µM	10.23 µM	7.94 µM	49 µM	12.02 µM	15.14 µM	19.05 µM	8.51 µM	13.80 µM	15.49 µM	9.55 µM	2.29 µM					
